Results: the EternaBench riboswitch data

Tests used:
MS2 coat protein [1] = experiment: apparent Kd, MS2 coat protein; higher = weaker binding; RNA-MaP array; tryptophan 2.4 mM where present
How it was run: (§1)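 The titrant was SNAP-549-labelled MS2 coat protein, run from 0.7 or 1.5 nM in doubling steps to 3 µM. It was applied to designs transcribed by stalled E. coli RNA polymerase on Illumina sequencing-chip clusters, without ligand first and then with constant ligand, in 100 mM Tris-HCl pH 7.5, 80 mM KCl, 4 mM MgCl2, BSA, DTT, yeast tRNA and Tween-20. The apparent Kd is the median of filtered per-cluster binding-curve fits, with green signal normalised to red-channel RNA signal and control-cluster median Fmax.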

MS2 coat protein [2] = experiment: apparent Kd, MS2 coat protein; higher = weaker binding; RNA-MaP array; theophylline 2 mM where present
How it was run: as §1

[3] = designed as: OFF switch for tryptophan, no ligand
[4] = ligand present: tryptophan, designed as: OFF switch for tryptophan
[5] = designed as: OFF switch for theophylline, no ligand
[6] = ligand present: theophylline, designed as: OFF switch for theophylline
[7] = designed as: ON switch for theophylline, no ligand
[8] = ligand present: theophylline, designed as: ON switch for theophylline

| Sequence | apparent Kd (MS2 coat protein [2]; [5]) [nM] | apparent Kd (MS2 coat protein [2]; [6]) [nM] | apparent Kd (MS2 coat protein [2]; [7]) [nM] | apparent Kd (MS2 coat protein [2]; [8]) [nM] | also measured |
| --- | --- | --- | --- | --- | --- |
| CAAAAUUUAACGGCCGCCACUUACUCAUGAGGUAACAACAUGAGGAUCACCCAUGUUUGAGGAUCAAGGACCGGGUUAAAUUUUG |  |  |  |  | apparent Kd (MS2 coat protein [1]; designed as: ON switch for tryptophan, no ligand): 30.6 nM; apparent Kd (MS2 coat protein [1]; ligand present: tryptophan, designed as: ON switch for tryptophan): 18.2 nM |
| CUAUAAGUACCGGUCCUCAGAUCCUCAUGACGAGGACCGGUACGGCCGCCACUCGAAACAUGAGGAUCACCCAUGUAAUAAUAUC |  |  |  |  | apparent Kd (MS2 coat protein [1]; [3]): 20.7 nM; apparent Kd (MS2 coat protein [1]; [4]): 18.6 nM |
| AAUGGUCGUACUGGAAUGGUGAUCCUCAAACGAGGACCGGUACGGCCGCCACUCGAUAACAUGAGGAUCACCCAUGUAAUAAUAA |  |  |  |  | apparent Kd (MS2 coat protein [1]; [3]): 40.7 nM; apparent Kd (MS2 coat protein [1]; [4]): 20.8 nM |
| AGAUGAGUCACGGCCGCCACUCUUAUCAGGAUCACCCAUGGUUAACAUGAGGAUCACCCAUGUCUGAGGACCGGGUGAUGAGCAU |  |  |  |  | apparent Kd (MS2 coat protein [1]; [3]): 21.6 nM; apparent Kd (MS2 coat protein [1]; [4]): 23.9 nM |
| AGAUGAGUCACGGCCGCCACUCUUCACAGGUUCACCCUUGGUUAACAUGAGGAUCACCCAUGUGGGAGGACCGGGUGAUGAGCAU |  |  |  |  | apparent Kd (MS2 coat protein [1]; [3]): 13.7 nM; apparent Kd (MS2 coat protein [1]; [4]): 33.4 nM |
| AAUGGCCGUACCGGAAGGGUGAUCCUCAAACGAGGACCGGUACGGCCGCCACUCGAUAACAUGAGGAUCACCCAUGUAAUAAUAA |  |  |  |  | apparent Kd (MS2 coat protein [1]; [3]): 331 nM; apparent Kd (MS2 coat protein [1]; [4]): 389 nM |
| ACAUGAGGAUCACCCAUGUGGCGUCUUGAUACCAGACGAGAAGUAGUCCCUUGGCAGCAAAUACAUGAGGAUCACCCAUGUAGGA | 23.9 | 37.1 |  |  |  |
| AGCCGAAACCUUGAUACCAGAUCAUGCUGCACAUGAGGAUCACCCAUGUCGUUAAACAUGGUCCCUUGGCAGCAAGUUAGGAUCU |  |  | 76.4 | 23.9 |  |
| UUGCAUAUCUUGGAUACCAGCACAUGAGGAUCACCCAUGUCCGCGGGAUAGCUCCAGAUGUGCCCUUGGCAGCCACAUGCACUUG | 10.2 | 26.4 |  |  |  |
| ACAUGAGGAUCACCCAUGUAAUGGCACGAUACCAGCUGAUCCCGUGGCCCUUGGCAGCGUCCGGUGUGGUCCGCCGGGUUGGAGC |  |  | 21 | 39.3 |  |
| ACCGCAGGUCCUGAUACCAGAGACAUGAGGAUCACCCAUGUCCGAUCGUCCUGCCUCAGGCUCCCUUGGCAGCAGGGCUUGUCCU | 14.3 | 27.1 |  |  |  |
| CGUAUCGUAACUGAUACCAGUGUACUGACAUGAGGAUCACCCAUGUUGGGUUUUGUUGUACACCCUUGGCAGCAGAAUCGAUACG | 67 | 103 |  |  |  |
| AUAUGAUCAUACGAUACCAGAAAUGGUAUUCCUUUAUUUCUUACAUGAGGAUCACCCAUGUUCCCUUGGCAGCGUAUGAUCAUAU | 363 | 123 |  |  |  |
| AAACAUUGCUCAGAUACCAGACAUGAGGAUCACCCAUGUACCAAGGUACCCGAAAGGAAUGUCCCUUGGCAGCUGAGCAAUGAAA | 10.1 | 27.4 |  |  |  |
| GAAACGUAGGUGGAGCGGUGAAAUGGCGAUACCAGCGUGGAAACACGCCCUUGGCAGCGUUAGAACAUGAGGAUCACCCAUGUUU | 25.2 | 112 |  |  |  |
| ACUAGUUGUGCAGAUACCAGACAUGAGGAUCACCCAUGUUUGGGAUCUAAUGAUCAUCCUGUCCCUUGGCAGCUGUACAUCUAGA | 103 | 26.3 |  |  |  |
| AAAUAAAUAACUGAUACCAGUGGACUGACAUGAGGAUCACCCAUGUUGGGUUUUGUUGUCCACCCUUGGCAGCGGGCAUAUAAAA | 24.8 | 66.9 |  |  |  |
| AGACAUGUAAGAUAAAUGACUUAUACAGAUACCAGACUGUCUAAUGUCCCUUGGCAGCUGCAUAACAUGAGGAUCACCCAUGUAA | 28 | 26.1 |  |  |  |
| UGACGAUACCUGGAUACCAGCGACAUGAGGAUCACCCAUGUAUGAGGAUCAGCCAUGUUAUGCCCUUGGCAGCCACGAAAGUCUU | 45.7 | 171 |  |  |  |
| ACUAACUAUAGUGAUACCAGACGUACAUGAGGAUCACCCAUGUUACAUUCUUGGUUAAAAGUCCCUUGGCAGCACGAUAAGUUCG | 9.74 | 9.5 |  |  |  |
| AGCGACAUGCGUGAUACCAGCUACAUGAGGAUCACCCAUGUACGUCAGAAAUGACUGUGUAGCCCUUGGCAGCAUAAUGCAUGUC | 40.9 | 70.5 |  |  |  |
| CAUUAUGUAACUGAUACCAGUGUACUGACAUGAGGAUCACCCAUGUUGGGUUUUGUUGUACACCCUUGGCAGCAGAAUCAUAAUG | 63.5 |  |  |  |  |
| AACCGAGGCUAUCCUCUAAGAAAAUGUGAUACCAGAAUAAUUUUAUUCCCUUGGCAGCAUGACAUGAGGAUCACCCAUGUGUCUU |  |  | 187 | 151 |  |
| ACAUGAGGAUCACCCAUGUUCCUCGCCGAUACCAGUGAAGAAGAACGCCCUUGGCAGCGGAAAGAGUAUUUUGGAGAUGAGGUAC | 80.1 | 129 |  |  |  |
| UUAGAUAUGACAGAUACCAGCGUGUUGUUGAACAUGAGGAUCACCCAUGUAGUGAUCGAGCGCCCUUGGCAGCUGGUGUGUUUGG |  |  | 161 | 181 |  |
| AUCCUCAAGAAUGAUACCAGACCAAACAUGAGGAUCACCCAUGUAUCAGGCAAUUGUUACGUCCCUUGGCAGCAUGUAAGCCGAC |  |  | 54.9 | 60.2 |  |

| Sequence | apparent Kd (MS2 coat protein [2]; [5]) [nM] | apparent Kd (MS2 coat protein [2]; [6]) [nM] | apparent Kd (MS2 coat protein [2]; [7]) [nM] | apparent Kd (MS2 coat protein [2]; [8]) [nM] | also measured |
| --- | --- | --- | --- | --- | --- |
| CAUACUUUAUCCUAUGAGCCUAUUUGUGAUACCAGCAUCUAAAUUUGCCCUUGGCAGCACUUACAUGAGGAUCACCCAUGUUUUA |  |  | 26.8 | 40.7 |  |
| CCUGCGUUUCUUUUCUUUCGCAGGAAUGAUACCAGUAGGGAAACCUACCCUUGGCAGCAUGGGACAUGAGGAUCACCCAUGUAAU |  |  | 439 | 89.3 |  |
| CACUUCAUGUGAGAUACCAGUGCCUUACAUGAGGAUCACCCAUGUCGUAAUGUGGAGAAGCACCCUUGGCAGCUCGCUUCGAGUG |  |  | 83.9 | 71.7 |  |
| UCGCAUUGCUCAGAUACCAGACAUGAGGAUCACCCAUGUACCAAGGUACCCGAAAGGAAUGUCCCUUGGCAGCUGAGCAAUGCGU | 9.82 | 23.6 |  |  |  |
| AAGCUGGGUGUAAAAUAAAUAAUCACUGAUACCAGACUAUGAGAUGUCCCUUGGCAGCAGAAACAUGAGGAUCACCCAUGUAAUA | 20.7 | 21.5 |  |  |  |
| AUGUUUGUGUGAGAUACCAGUGAGGCCACAUGAGGAUCACCCAUGUCCCUCACUCCGGCCCACCCUUGGCAGCUCUUAUAGAAAA | 10 | 59.6 |  |  |  |
| CCAUACGUAACUGAUACCAGUGUACUGACAUGAGGAUCACCCAUGUUGGGUUUUGUUGUACACCCUUGGCAGCAGAAUCGUAUGG | 69 | 101 |  |  |  |
| AACAUGAGGACGGAUACCAGUCACAUGAGGAUCACCCAUGUACAUGAGGAUCACCCAUGUGGCCCUUGGCAGCCGCAUGUGAUCA | 327 | 473 |  |  |  |
| UAAAACAUGAGGAUCACCCAUGUAAAAGAUACCAGAGUGAUGAUCCUCCCUUGGCAGCUUAACGCUGAUUGAUUACAAUCAGCGA |  |  | 93.9 | 180 |  |
| UCACAUGAGGAUCACCCAUGUACAGGCGAUACCAGCCGUACAUUGGGCCCUUGGCAGCGCACCGAGACCUUUUAAAGCACUUCGG |  |  | 35.1 | 121 |  |
| GCACCAGGUACGGAUACCAGCUGCCACAGUUACAUGAGGAUCACCCAUGUGAUAAAGUGUAGCCCUUGGCAGCUGUACCUGGUGC |  |  | 114 | 14.3 |  |
| AGCGACAUGCGUGAUACCAGCUACAUGAGGAUCACCCAUGUGAGUAGGAAACUACUGUGUAGCCCUUGGCAGCACAGUGCAUGUC | 10.5 | 63.7 |  |  |  |
| GAUGAACUAUAUGAUACCAGACAACAUGAGGAUCACCCAUGUGAUAGUCGUCCUCUGCCUGUCCCUUGGCAGCGUAUAGUUUAUC | 40.6 | 102 |  |  |  |
| AUGUUUGUGUGAGAUACCAGUGAGGCCACAUGAGGAUCACCCAUGUCCCUCACUCCGGCCCACCCUUGGCAGCUCUUAUAGUAAA | 9.5 | 39.4 |  |  |  |
| AGAUCUUUCGAAAGAAGGAUAAUGGCUGAUACCAGAGACGAAAGUCUCCCUUGGCAGCAGUGCCAACAUGAGGAUCACCCAUGUA |  |  | 170 | 39.7 |  |
| GCACCAGGUACGGAUACCAGCUGCUCGAGAUACAUGAGGAUCACCCAUGUGACCUGGUUUAGCCCUUGGCAGCUGUACCUGGUGC |  |  | 15.8 | 9.98 |  |
| UCCUCCUCCGCAAGGAGGAGGAGUUGCGAUACCAGCACGGUAACGUGCCCUUGGCAGCGCACAUGAGGAUCACCCAUGUCAUGUU | 17.6 | 22.3 |  |  |  |
| GGCUGUUGCUCUUUGAAGCGGCAGCGUGAUACCAGAUGUAAGAGCGUCCCUUGGCAGCACGUUUACAUGAGGAUCACCCAUGUCA |  |  | 211 | 72.8 |  |
| GAUCCUCGUACGGAUACCAGCGACUAACAUGAGGAUCACCCAUGUGAUAAAGAAAAUAUUUGCCCUUGGCAGCCGAAUAGAUAGU |  |  | 72.7 | 34.9 |  |
| AACCGAGGCUAUCCUCUCCGACUAUGUGAUACCAGAAUAAUUUUAUUCCCUUGGCAGCAUGACAUGAGGAUCACCCAUGUCUCUU |  |  | 15.8 | 20.7 |  |
| UAAAACAUGAGGAUCACCCAUGUAAUUGAUACCAGAGUGAUGAUCCUCCCUUGGCAGCAAAACGCUGAUUGAUUACAAUCAGCGA |  |  | 54.3 | 207 |  |
| GAUGAUAUUGCAGAUACCAGACACAUGAGGAUCACCCAUGUCUCUGUGAUGUAGGAUUGUGUCCCUUGGCAGCUGCGAUAUCAUC | 229 | 91.3 |  |  |  |
| ACGAUACGACAUGAGGAUCACCCAUGUGAUACCAGCGUGGAAACACGCCCUUGGCAGCACAAAUACUCCAAUAACGUAUCGAAAA | 260 | 240 |  |  |  |
| GAGCUGAUGUAGGGUGGAUAUCCUUGAGAUACCAGUACAGAAAUGUACCCUUGGCAGCUCUUCCUUACAUGAGGAUCACCCAUGU | 18.7 | 23.1 |  |  |  |
| UCAUAUUAGUGAGAUGUAAGGUAUCAUGAUACCAGUAGAUAAUUAUACCCUUGGCAGCAUAACAUGAGGAUCACCCAUGUACAUG | 25.6 | 23.3 |  |  |  |
| UUAUCUAUAUUCGAUACCAGUACCCUGGCCGCAAAUCCUAACAUGAGGAUCACCCAUGUGUACCCUUGGCAGCGGGUAUGGGUUU | 23.2 | 88.8 |  |  |  |
